Assay outcomes (PubChem)
Compounds with a hit are over-represented: about 5.8% of the library has one in this group of screens.
14-3-3 Bad inh – inhibitors of 14-3-3 zeta/Bad binding, primary screen, biochemical, TR-FRET, bovine 14-3-3 zeta; 14-3-3 protein zeta/delta (Bos taurus), P63103; TR-FRET 14-3-3zeta/Dy647-pBad peptide displacement, 1 h; inhibition, % at 21.7 µM; hit rate 0.71% among 220,000;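 active = inhibition above about 70%, limit read from the data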
Cl transport mod – KCC2 cotransporter modulators, thallium flux, primary screen, cell-based, HEK293 KCC2, FluoZin-2 fluorescence, MLSMR. Solute carrier family 12 member 5 (Homo sapiens), Q9H2X9. hit rate 2.2% among 190,000. B-score of Tl+ flux slope (higher = more flux/activation; lower = inhibition) at 10 µM. KCC2 cells, thallium flux FluoZin-2 fluorescence;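 active = thallium flux slope and its plate-corrected score both differing from the plate sample mean at a set confidence after two filtering rounds, in either direction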;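 note: slope of fluorescence scaled to starting intensity during 10 to 20 s after thallium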
p47phox inh – p47phox/p22phox peptide binding inhibitors, primary screen, biochemical, uHTS, NADPH oxidase regulatory subunit; fluorescence polarization, 2 h; hit rate 0.53% among 220,000; inhibition, % at 24.7 µM;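 active = inhibition above about 30%, limit read from the data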
WT yeast gro inh – growth inhibition of WT strain, primary screen, mitochondrial fusion inhibitor project, WT and mutant strains, chemical genetic; hit rate 2.1% among 190,000; AID 1362, 2008; inhibition, % at 10 µM; mitochondrial fusion phenotypic screen; in the data active = inhibition above about 58%; tested in S. cerevisiae
ROMK primary – ROMK potassium channel modulators, primary screen, cell-based, thallium flux, MLSMR library | ATP-sensitive inward rectifier potassium channel 1 (Homo sapiens), P48048 | Tet-inducible ROMK, thallium flux fluorescence; actives lie on both sides | B-score at 10 µM | hit rate 2% among 130,000 | AID 1918, 2009;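 active = signal ratio slope over the read window, or its plate-corrected B-score, at least 3 SD from the plate mean, either direction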;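 note: B-score of the F/F0 ratio slope over 7 to 12 s after thallium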
RBBP9 inhibitor – human RBBP9 inhibitors, primary screen, biochemical, fluorescence polarization, FP-Rh probe, HTS; inhibition, % at 7.94 µM; AID 1515, 2009; Serine hydrolase RBBP9 (Homo sapiens), O75884; hit rate 0.2% among 220,000; recombinant RBBP9;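 active = inhibition above the campaign mean of all tested compounds plus 3 SD, cut at about 14% in these data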
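Test system: recombinant human RBBP9. Quantity: 2.5 µM RBBP9 dispensing solution, before mixing. Detection: FP readout at 525/598 nm. Reagent: Serine-hydrolase probe FP-Rh, 375 nM pre-mixing. Measure: % inhibition. Control set: DMSO-treated enzyme wells and wells lacking RBBP9. Buffer or medium: Tris-NaCl-Pluronic buffer, pH 8.0. Times: preincubation 30 min plus labeling 45 min at 25 °C.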
KCC2 sec1 – KCC2 modulators in sodium-free buffer, confirmation, cell-based, HEK293 KCC2, thallium flux, secondary assay. shares compounds with Cl transport mod. hit rate 15% among 3,700. normalised thallium flux (F/F0 slope) at 10 µM. FluoZin2 fluorescence; hits give high values. AID 1713, 2009;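 active = thallium flux slope above the same plate's solvent-only control mean plus 3 SD; inconclusive = the two replicate wells disagree; inactive = no significant difference from solvent-only control wells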
KCC2 bumet counter – thallium flux persisting under bumetanide in KCC2 cells, confirmation, counter-screen for KCC2 modulator project, cell-based, HEK293 KCC2, FluoZin2, secondary assay 3; shares compounds with Cl transport mod; HEK293-KCC2 + bumetanide/ouabain; hits give high values; normalized thallium flux at 10 µM; hit rate 49% among 3,700; AID 1714, 2009;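 active = thallium entry rate above the same plate's blocked-transporter control wells by more than 3 SD; inconclusive = the two repeat wells disagree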;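 note: raw slope of fluorescence over initial fluorescence between 10 and 20 s after thallium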
KCC2 secondary2 – KCC2 modulators without ouabain present, confirmation, cell-based, HEK293 KCC2, thallium flux, FluoZin2, secondary assay 2 | normalized thallium flux at 10 µM | shares compounds with Cl transport mod | thallium flux FluoZin2 fluorescence; actives lie on both sides; F/F0 rise rate, 10–20 s post-thallium | hit rate 23% among 3,700;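 active = thallium flux slope more than 3 SD above or below the plate's solvent-only control mean, mostly below; inconclusive = the two repeat wells disagreed; inactive = no significant shift from solvent-only controls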
HEK counter1 – thallium flux modulation in parental HEK cells, confirmation, counter-screen for KCC2 modulator project, cell-based, counterscreen 1 | hit rate 46% among 3,700 | shares compounds with Cl transport mod | thallium flux rate (normalised fluorescence) at 10 µM | HEK293 parental cells, thallium flux FluoZin2, ouabain; baseline-ratio fluorescence slope, 10–20 s after thallium;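 active = thallium flux rate significantly above the same plate's solvent-only control wells, beyond their mean plus 3 SD; inconclusive = the two replicate wells gave conflicting results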
KCC2 ouabain – KCC2 inhibitors and activators, ouabain retest, confirmation, HEK-KCC2 cells; shares compounds with Cl transport mod; HEK293-KCC2, thallium flux FluoZin2 fluorescence; bidirectional: low = inhibitor, high = activator; raw Tl+ flux slope (below DMSO = inhibition, above = activation) at 10 µM; hit rate 48% among 3,700; AID 1717, 2009;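 active = thallium flux slope beyond 3 SD from same-plate DMSO control mean in most replicates, usually higher, sometimes lower; inconclusive = repeat tests gave conflicting results; inactive = no significant difference from controls in most replicates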;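 note: slope of initial-normalized fluorescence between seconds 10 and 20 after thallium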
HEK293 Tl flux2 – native HEK Tl+ uptake effects, second counter-screen – HEK cells, counterscreen 2, counter-screen for KCC2 modulator project, confirmation; shares compounds with Cl transport mod; HEK293 parental, thallium flux FluoZin-2 fluorescence slope; thallium flux slope at 10 µM; hit rate 33% among 3,700; AID 1718, 2009;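 active = thallium flux slope above the same plate's solvent-control mean plus 3 SD in both duplicate wells; inconclusive = duplicate wells that disagreed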;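 note: run without ouabain in cells lacking the KCC2 cotransporter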
Each line names hits and unclear results; the compound was inactive in the other large screens (follow-up assays come after a bar, where shown); [ ] = another dose, or the depositor's remark.

COc1cc(OC)c(OC)cc1/C=C/c1cc(C(F)(F)F)[nH]c(=O)n1	Cl transport mod -4.7 | KCC2 sec1 inconclusive | KCC2 bumet counter -0.0019 | KCC2 secondary2 inconclusive | HEK counter1 0.003 | KCC2 ouabain 0.012 | HEK293 Tl flux2 0.005
COc1ccc(Cn2nnnc2C(c2cc3cccc(C)c3[nH]c2=O)N2CCN(C)CC2)cc1 (stereo unspecified)	none
O=C(NC(=S)N1CCN(C(c2ccccc2)c2ccccc2)CC1)c1ccc(S(=O)(=O)N2CCOCC2)cc1	Cl transport mod 8.67 | KCC2 sec1 inactive | KCC2 bumet counter 0.0236 | KCC2 secondary2 inactive | HEK counter1 0.0129 | KCC2 ouabain inconclusive | HEK293 Tl flux2 inconclusive
CCCn1c(CCC(=O)O)nc2cc(S(=O)(=O)N3CCCC3)ccc21	none (no result: WT yeast gro inh, ROMK primary)
CCCNC(=S)NC1CC2CCC(C1)N2Cc1ccccc1 (stereo unspecified)	none (no result: WT yeast gro inh, ROMK primary)
CCOc1ccc(NC(=O)CC2CC(C)(C)OC2=O)cc1 (stereo unspecified)	none
CC(OC(=O)CCc1c[nH]c2ccccc12)C(=O)c1ccccc1 (stereo unspecified)	none
CC1CCCCN1C(=O)CSc1ccc(-c2ccc(F)cc2)nn1 (stereo unspecified)	none (no result: Cl transport mod) | KCC2 sec1 inactive | KCC2 bumet counter inactive | KCC2 secondary2 0.0282 | HEK counter1 inactive | KCC2 ouabain 0.017 | HEK293 Tl flux2 inactive
CCC(Sc1nc(C)cc(=O)[nH]1)C(=O)Nc1nc(-c2ccccc2)cs1 (stereo unspecified)	Cl transport mod -5.3 (no result: ROMK primary) | KCC2 sec1 inactive | KCC2 bumet counter inactive | KCC2 secondary2 0.021 | HEK counter1 0.006 | KCC2 ouabain 0.012 | HEK293 Tl flux2 inactive
Cc1ccc(C)c(S(=O)(=O)N2CCN(CC(=O)N3CCc4ccccc4C3)CC2)c1	14-3-3 Bad inh 86.2[fluorescence artefact?], Cl transport mod -4.14 | KCC2 sec1 inactive | KCC2 bumet counter inactive | KCC2 secondary2 inactive | HEK counter1 inactive | KCC2 ouabain 0.0218 | HEK293 Tl flux2 inconclusive
O=C(COC(=O)c1ccc(Br)cc1)NCc1ccc(F)cc1	none (no result: ROMK primary)
Nn1c(COc2ccc(Cl)cc2)n[nH]c1=S	Cl transport mod -3.3 | KCC2 sec1 inactive | KCC2 bumet counter inactive | KCC2 secondary2 inconclusive | HEK counter1 inactive | KCC2 ouabain 0.035 | HEK293 Tl flux2 inactive
